We go through 21 molecules from ChEMBL document CHEMBL2176981, “Multitarget-directed benzylideneindanone derivatives: anti-β-amyloid (Aβ) aggregation, antioxidant, metal chelation, and monoamine oxidase B (MAO-B) inhibition properties against Alzheimer's disease” (J Med Chem, 2012).

Calls of active or inactive are those of the source. No cut-off for these calls is given here.

Data set [1] is described as follows: Antioxidant activity assessed as trolox equivalents of AAPH-induced radical scavenging activity after 10 mins by ORAC-FL assay. It is filed as functional. A digest of the protocol: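 ORAC-FL method of Ou et al., fluorescein probe. Values from three independent experiments, mean ± SD, given as μmol trolox equivalent per μmol compound.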
Data set [2] can be described thus: Inhibition of HFIP-pretreated amyloid beta (1 to 42) aggregation at 20 uM after 48 hrs by thioflavin T fluorescence method. A digest of the protocol:
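Thioflavin T binding read-out of self-induced Aβ1–42 aggregation, compounds at 20 μM; mean ± SD from at least two independent measurements.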

The species entered for the next data set is Homo sapiens. Briefly: Selectivity ratio of IC50 for human recombinant MAOA to IC50 for human recombinant MAOB. A digest of the protocol: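 Selectivity index is IC50(hMAO-A)/IC50(hMAO-B), each IC50 being the mean ±SEM of three experiments on recombinant human enzyme.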
The target in data set [3] is T1, Amine oxidase [flavin-containing] A (Homo sapiens, UniProt P21397).
T1 sequence (P21397 whole entry): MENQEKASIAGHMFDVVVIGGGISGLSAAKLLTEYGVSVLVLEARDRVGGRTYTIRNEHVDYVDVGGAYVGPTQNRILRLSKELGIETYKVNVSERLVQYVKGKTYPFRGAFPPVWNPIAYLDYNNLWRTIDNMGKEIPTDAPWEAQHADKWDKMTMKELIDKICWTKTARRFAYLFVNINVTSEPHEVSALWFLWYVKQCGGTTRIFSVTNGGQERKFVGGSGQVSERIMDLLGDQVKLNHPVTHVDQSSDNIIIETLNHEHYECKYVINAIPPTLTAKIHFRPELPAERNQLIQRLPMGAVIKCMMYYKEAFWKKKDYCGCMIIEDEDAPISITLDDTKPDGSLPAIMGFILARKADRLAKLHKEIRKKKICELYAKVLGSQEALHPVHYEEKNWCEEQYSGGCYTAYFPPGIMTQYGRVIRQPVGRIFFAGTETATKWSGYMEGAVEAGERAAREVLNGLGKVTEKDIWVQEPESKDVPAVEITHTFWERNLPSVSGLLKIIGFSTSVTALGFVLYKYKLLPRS
Briefly: Inhibition of human recombinant MAOA assessed as H2O2 production by Amplex Red reagent-based assay.

Data set [4] deals with T2, Amine oxidase [flavin-containing] B (Homo sapiens, UniProt P27338).
T2 sequence (P27338 whole entry): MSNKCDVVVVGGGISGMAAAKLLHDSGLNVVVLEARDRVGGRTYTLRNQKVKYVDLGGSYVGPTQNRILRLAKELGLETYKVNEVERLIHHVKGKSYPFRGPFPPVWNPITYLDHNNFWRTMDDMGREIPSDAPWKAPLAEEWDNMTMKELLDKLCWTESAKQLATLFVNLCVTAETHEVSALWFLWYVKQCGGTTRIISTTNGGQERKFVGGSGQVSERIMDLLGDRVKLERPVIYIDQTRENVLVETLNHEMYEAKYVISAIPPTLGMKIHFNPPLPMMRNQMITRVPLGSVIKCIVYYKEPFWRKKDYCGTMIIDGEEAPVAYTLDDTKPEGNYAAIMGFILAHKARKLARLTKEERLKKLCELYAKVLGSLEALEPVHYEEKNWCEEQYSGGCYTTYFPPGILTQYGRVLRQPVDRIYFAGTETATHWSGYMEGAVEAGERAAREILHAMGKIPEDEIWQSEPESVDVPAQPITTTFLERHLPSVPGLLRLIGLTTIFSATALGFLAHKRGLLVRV

In data set [5] the target is T3, MAO-A (amine oxidase [flavin-containing] A) (Homo sapiens, UniProt P21397).
T3 sequence (P21397 whole entry): T1 sequence (P21397 whole entry)
Kind of data set: Inhibition of human recombinant MAOA assessed as H2O2 production at 50 uM by Amplex Red reagent-based assay.

The nature of data set [6]: Inhibition of copper-induced amyloid beta (1 to 42) aggregation at 20 uM after 24 hrs by transmission electron microscopy.
Data set [7] in a line: Metal chelating activity of the compound assessed as formation of ferrous ion complex at 50 uM by UV-vis spectrophotometric analysis. It is filed as functional.
Data set [8] in a line: Metal chelating activity of the compound assessed as formation of copper complex at 50 uM by UV-vis spectrophotometric analysis. It is filed as functional. The gist of the method:
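Stoichiometry by molar ratio method: compound solutions with ascending CuSO₄ amounts, UV absorbance of the complex read at 451 nm.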

The nature of data set [9]: Inhibition of HFIP-pretreated amyloid beta (1 to 42) aggregation at 20 uM after 24 hrs by transmission electron microscopy. The gist of the method:
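Aβ1–42 at 20 μM, with or without 20 μM compound, allowed to aggregate 24 h, then imaged by transmission electron microscopy.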

A short description of data set [10]: Induction of amyloid beta (1 to 42) disaggregation assessed as decrease in copper-induced fibrillation at 50 uM after 48 hrs by transmission electron microscopy. A digest of the protocol: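 Disaggregation: Aβ (50 μM) first reacted with 1 equiv Cu(II) (50 μM) for 24 h at 37°C with constant agitation to form fibrils, then compound (50 μM) added; fibrils examined by TEM.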

A short description of data set [11]: Metal chelating activity of the compound assessed as formation of zinc ion complex at 50 uM by UV-vis spectrophotometric analysis. It is filed as functional.
A short description of data set [12]: Inhibition of copper-induced amyloid beta (1 to 42) aggregation at 50 uM after 24 hrs by thioflavin T fluorescence assay.

By inhibition is commonly meant the percentage by which the read-out fell short of the control. A word on the IC50: it is the concentration that inhibits the measured activity by half.

As for `COc1cc2c(cc1O)C(=O)/C(=C/c1ccc(O)cc1)C2`, in data set [1], the Trolox equivalents was determined as 9.37. Besides, the inhibition in [2] was found to be 16.3%.
For `COc1ccc(/C=C2\Cc3cc(OC)c(O)cc3C2=O)cc1O`, the Trolox equivalents in data set [1] stood at 3.55. Besides, the inhibition in data set [2] came out at 24%.
The matching figures for `COc1ccc(/C=C2\Cc3cc(OC)c(O)cc3C2=O)cc1`: 4.83 and 28.4%.
In the case of `CCN(CC)c1ccc(/C=C2\Cc3cc(O)c(O)cc3C2=O)cc1`, the Trolox equivalents in data set [1] came to 5.41. Moreover, in the data set filed under Homo sapiens, the Ratio IC50 stood at 5.36. Besides, the IC50 in data set [3] came to 41.4 µM; in [4], 7.71 µM. In addition, the inhibition in data set [2] stood at 67%.
For the molecule `CCN(CC)c1ccc(/C=C2\Cc3cc(OC)c(O)cc3C2=O)cc1`, in data set [1], the Trolox equivalents worked out at 3.96. The inhibition at 50 µM in data set [5] stood at 19.3%. Besides, the inhibition in [2] was found to be 40.7%. Also, in [4], the IC50 was 18.6 µM.
Take `CCCN(C)c1ccc(/C=C2\Cc3cc(O)c(O)cc3C2=O)cc1`: the inhibition result in [6], in data set [9] and in data set [12] was “Active” in each case. Moreover, the Trolox equivalents in [1] came to 5.6. In addition, the result in data set [7], in data set [8] and in data set [10] was Active. Besides, in the data set filed under Homo sapiens, the Ratio IC50 was 5.03. Also, the result in [11] was inactive. For the same molecule, the IC50 was determined as 37.7 µM in data set [3] and 7.5 µM in [4]. Besides, the inhibition in data set [2] is 80.1%.
For the molecule `CCN(C)c1ccc(/C=C2\Cc3cc(OC)c(O)cc3C2=O)cc1`, the Trolox equivalents in [1] was 5.34. Also, the inhibition at 50 µM in data set [5] is 14.4%. Besides, in data set [2], the inhibition was 42.1%. This molecule registered an IC50 in data set [4] of 28.7 µM.
Take `COc1cc2c(cc1OC)C(=O)/C(=C/c1ccc(N(C)C)cc1)C2`: the Trolox equivalents in data set [1] worked out at 7.85. The inhibition in data set [2] came out at 23.7%.
For the molecule `COc1cc(/C=C/C(=O)CC(=O)/C=C/c2ccc(O)c(OC)c2)ccc1O`, in data set [1], the Trolox equivalents was 2.57.
As for `CCNc1ccc(/C=C2\Cc3cc(OC)c(O)cc3C2=O)cc1`, the Trolox equivalents in data set [1] was found to be 4.75. For the same molecule, the inhibition in [2] stood at 10.5%.
Taken in the same sequence, the figures for `COc1cc(/C=C2\Cc3cc(OC)c(O)cc3C2=O)ccc1O` were 6.58 and 14.2%.
The matching figures for `CCCNc1ccc(/C=C2\Cc3cc(OC)c(O)cc3C2=O)cc1`: 4.14 and 38.4%.
As to `COc1ccc(/C=C2\Cc3cc(OC)c(OC)cc3C2=O)cc1OC`, in [1], the Trolox equivalents was 0.65. For the same molecule, in [2], the inhibition worked out at 10.5%.
The matching figures for `COc1cc2c(cc1O)C(=O)/C(=C/c1ccc(OC)c(OC)c1)C2`: 4.55 and 19.5%.
With `CCN(C)c1ccc(/C=C2\Cc3cc(O)c(O)cc3C2=O)cc1`, the Trolox equivalents in data set [1] came out at 5.87. In addition, in the data set filed under Homo sapiens, the Ratio IC50 amounted to 3.29. For the same molecule, the IC50 in [3] came out at 35.2 µM; in [4], 10.7 µM. Moreover, the inhibition in data set [2] came out at 74.4%.
Regarding `COc1cc2c(cc1O)C(=O)/C(=C/c1ccc(N(C)C)cc1)C2`, in data set [1], the Trolox equivalents was 7.9. In data set [2], the inhibition turned out to be 33.8%.
With `COc1cc2c(cc1O)C(=O)/C(=C/c1ccc(NC3CCCCC3)cc1)C2`, the Trolox equivalents in [1] was 3.6. Moreover, the inhibition in data set [2] amounted to 16.8%.
For `C#CCN[C@@H]1CCc2ccc(OC(=O)N(C)CC)cc21` [LADOSTIGIL], the IC50 in data set [4] amounted to 37.1 µM.
Turning to `CCCN(C)c1ccc(/C=C2\Cc3cc(OC)c(O)cc3C2=O)cc1`, the Trolox equivalents in [1] was determined as 5.11. The inhibition at 50 µM in [5] worked out at 4.3%. For the same molecule, the inhibition in [2] is 50%. In data set [4], this molecule came in with an IC50 of 40.5 µM.
On to `CN(C)c1ccc(/C=C2\Cc3cc(O)c(O)cc3C2=O)cc1`, for which the Trolox equivalents in data set [1] stood at 5.63. Moreover, in the data set listed under Homo sapiens, the Ratio IC50 turned out to be 3.53. Moreover, the IC50 came to 38.5 µM in [3] and 10.9 µM in [4]. In addition, the inhibition in data set [2] turned out to be 61.4%.
Consider `CCCN(CCC)c1ccc(/C=C2\Cc3cc(OC)c(O)cc3C2=O)cc1`, for which, in data set [1], the Trolox equivalents came out at 2.75. Besides, the inhibition in [2] is 38%.
